Assay [1] in a line: Antioxidant activity assessed as superoxide radical scavenging activity at 200 ug/ml. The class given is functional. In a few lines: (§1)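 Superoxide was generated enzymatically by xanthine with xanthine oxidase (0.04 U) and nitroblue tetrazolium in 100 mM phosphate buffer, pH 8.2, with or without test agent. Mixtures were incubated at 37 °C for 30 min and stopped with glacial acetic acid. Formazan formation was measured spectrophotometrically.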

Assay [2] in a line: Antioxidant activity assessed as hydroxyl radical scavenging activity at 200 ug/ml. Format: functional.
In assay [3] the test system is Rattus norvegicus. The assay can be described thus: Antidyslipidemic activity against triton-induced hyperlipidemia in Charles Foster rat assessed as reduction in plasma phospholipid level at 100 mg/kg, po after 18 hrs relative to control. Further details: scale not given: the % may be the effect or the level left. Format: functional. A digest of the protocol: (§2)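 Adult male Charles Foster rats (200–225 g) were given Triton WR-1339 400 mg/kg i.p. Test agent was suspended in 0.2% w/v gum acacia in water and dosed orally at the same time. There were five rats per group, and controls received vehicle. At 18 h, retro-orbital blood was taken into EDTA and centrifuged at 2500g, 4 °C, 10 min. Plasma was diluted 1:3 in saline, and lipids were measured by standard enzymatic kits.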

Assay [4] can be described thus: Antioxidant activity assessed as inhibition of microsomal lipid peroxidation at 200 ug/mL. The class given is functional. Further details: scale not given: the % may be the effect or the level left. In a few lines:
(§3)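 Inhibition of lipid peroxidation in microsomal fractions, sonicated in phosphate buffer, was read out as nmol MDA formed/h/mg protein.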

Assay [5] relates to Rattus norvegicus. The assay can be described thus: Antidyslipidemic activity against triton-induced hyperlipidemia in Charles Foster rat assessed as reduction in plasma triglyceride level at 100 mg/kg, po after 18 hrs relative to control. Format: functional. The arrangement: scale not given: the % may be the effect or the level left. In a few lines:
as §2

The nature of assay [6]: Antioxidant activity assessed as inhibition of microsomal lipid peroxidation at 100 ug/mL. Format: functional. Further details: scale not given: the % may be the effect or the level left. A digest of the protocol:
as §3

Assay [7] is described as follows: Antioxidant activity assessed as superoxide radical scavenging activity at 100 ug/ml. The class given is functional. In a few lines:
as §1

The subject of assay [8] is Rattus norvegicus. The assay can be described thus: Antidyslipidemic activity against triton-induced inhibition of post heparin lipolytic activity in Charles Foster rat at 100 mg/kg, po after 18 hrs. Format: functional. Further details: scale not given: the % may be the effect or the level left. A digest of the protocol: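 Triton WR-1339 hyperlipidemia model in male Charles Foster rats (200–225 g): 400 mg/kg i.p. triton plus oral test agent in gum acacia suspension, with five rats per group. After 18 h, post-heparin lipolytic activity was determined by the Wing and Robinson method on plasma, using spectrophotometry and an auto-analyzer.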

A short description of assay [9]: Antioxidant activity assessed as hydroxyl radical scavenging activity at 100 ug/ml. Format: functional.
In assay [10] the test system is Rattus norvegicus. Put plainly: Antidyslipidemic activity against triton-induced hyperlipidemia in Charles Foster rat assessed as reduction in total cholesterol level at 100 mg/kg, po after 18 hrs relative to control.

The structures appear in SMILES notation.

`COC(=O)C1=C(C)N(c2ccccc2)C=CC1c1ccccc1` (centres undefined): the Activity is -43% in assay [1]; -23% in assay [2]; 21.3% in the assay with Rattus norvegicus [3]; -37.3% in assay [4]; 18.7% in the assay on Rattus norvegicus [5]; -21.5% in [6]. The Activity in [7] was -25.9%; in the assay with Rattus norvegicus [8] it was 10.9%; in assay [9], -26.9%. In the assay on Rattus norvegicus [10], the total cholesterol lowering was determined as 24.8%.
As to `CCOC(=O)C1=C(C)N(c2ccc(C)cc2)C=CC1c1ccccc1` (centres undefined), the Activity in assay [1] is -35.8%; in assay [2], -32.7%; in the assay on Rattus norvegicus [3], 23.7%; in assay [4], -38.4%; in the assay on Rattus norvegicus [5], 21.2%; in [6] it was -23.5%. The Activity is -22.9% in [7], 24.9% in the assay with Rattus norvegicus [8] and -20.7% in [9]. Further, the total cholesterol lowering in the assay on Rattus norvegicus [10] stood at 18.7%.
With `CCOC(=O)C1=C(C)N(c2ccc(Cl)cc2)C=CC1c1ccccc1` (centres undefined), the Activity in [1] is -37.4%; in [2] it was -31.1%; with Rattus norvegicus [3] it was 16.5%; in [4] it was -34.4%; in the assay on Rattus norvegicus [5], 9.8%; in assay [7] it was -19.1%. Moreover, the figures for the Activity (in the assay with Rattus norvegicus [8]; in assay [9]) were 8.3% and -20.8%, respectively. Further, the total cholesterol lowering in the assay with Rattus norvegicus [10] was 16%.
On to `COC(=O)C1=C(C)N(c2ccc(OC)cc2)C=C(C)C1c1ccccc1` (centres undefined), for which the Activity in [1] was -34.7%; in assay [2] it was -22.6%; with Rattus norvegicus [3] it was 15.3%; in [4], -28.9%; in the assay with Rattus norvegicus [5] it was 20.7%; in assay [6] it was -14.7%. The Activity in assay [7] is -19.8%; in the assay on Rattus norvegicus [8], 14.7%; in assay [9] it was -13.9%. Besides, in the assay with Rattus norvegicus [10], the total cholesterol lowering is given as 15%.
On to `COC(=O)C1=C(C)N(c2ccccc2)C=CC1c1ccc(OC)cc1` (centres undefined), for which the Activity in assay [1] is -44.8%; in assay [2], -27.7%; in the assay with Rattus norvegicus [3], 18.7%; in [4] it was -30.3%; with Rattus norvegicus [5], 18.7%; in assay [6], -17.6%. Moreover, the Activity is -29.8% in assay [7], 9.8% in the assay on Rattus norvegicus [8] and -18.3% in [9]. Besides, in the assay with Rattus norvegicus [10], the total cholesterol lowering worked out at 18.1%.
Regarding `CCOC(=O)C1=C(C)N(c2ccc(Br)cc2)C=CC1c1ccccc1` (centres undefined), the Activity is -28.4% in assay [1]; -35.7% in assay [2]; 12.5% in the assay with Rattus norvegicus [3]; -32.1% in [4]; 12.1% in the assay on Rattus norvegicus [5]; -20.7% in assay [6]. Further, the results for the Activity (in assay [7]; with Rattus norvegicus [8]; in [9]) were -18.7%, 12% and -14.8%, respectively. Further, the total cholesterol lowering in the assay on Rattus norvegicus [10] came to 18.3%.
Take `COC(=O)C1=C(C)N(c2cccc(C)c2C)C=C(C)C1c1ccccc1` (centres undefined): the Activity is -32.2% in assay [1]; -29.3% in [2]; 23.9% in the assay with Rattus norvegicus [3]; -33.1% in assay [4]; 25.7% with Rattus norvegicus [5]; -22.7% in assay [6]. Further, the Activity is -23.6% in [7], 23.7% with Rattus norvegicus [8] and -19.7% in assay [9]. In the assay with Rattus norvegicus [10], the total cholesterol lowering came out at 24.1%.
As to `OC[C@@H](O)[C@@H](O)[C@H](O)[C@H](O)CO`, the Activity in assay [2] was -44.5%; in assay [9], -31.2%.
Consider `CCOC(=O)C1=C(C)N(c2ccc(F)cc2)C=CC1c1ccccc1` (centres undefined), for which the Activity in [1] was -42.5%; in assay [2] it was -25.5%; in the assay with Rattus norvegicus [3], 15.3%; in assay [4], -35.8%; in the assay with Rattus norvegicus [5], 13.6%; in assay [6], -28.5%. For the same compound, the Activity in assay [7] is -25.7%; in the assay on Rattus norvegicus [8], 8.1%; in assay [9], -10.9%. For the same compound, the total cholesterol lowering in the assay on Rattus norvegicus [10] was 17%.
`CC1=C(C(=O)OC(C)(C)C)C(c2ccccc2)C=CN1c1ccc(Cl)cc1` (centres undefined): the Activity in [1] is -48%; in [2] it was -34.6%; in the assay with Rattus norvegicus [3] it was 13.5%; in assay [4], -26.6%; with Rattus norvegicus [5], 11.5%; in [6], -18.5%. Further, the Activity in assay [7] was -24.5%; with Rattus norvegicus [8], 8.9%; in assay [9], -19.2%. In addition, the total cholesterol lowering in the assay on Rattus norvegicus [10] is given as 15.5%.
Regarding `COC(=O)C1=C(C)N(c2ccccc2)C=C(C)C1c1ccccc1` (centres undefined), the Activity in [1] was -48%; in assay [2], -33.1%; in the assay with Rattus norvegicus [3], 11%; in [4] it was -37.4%; in the assay with Rattus norvegicus [5], 8.1%; in [6] it was -22.7%. In addition, the Activity in assay [7] was -21.1%; with Rattus norvegicus [8], 8.4%; in [9], -14.1%. In addition, in the assay with Rattus norvegicus [10], the total cholesterol lowering stood at 11%.
Turning to `CCOC(=O)C1=C(C)N(c2ccccc2)C=CC1c1ccccc1` (centres undefined), the Activity in assay [1] was -34%; in [2], -29.3%; in the assay on Rattus norvegicus [3], 28.5%; in [4] it was -37.1%; with Rattus norvegicus [5], 25.3%; in assay [6], -19.9%. Also, the Activity in assay [7] was -21.5%; in the assay with Rattus norvegicus [8], 16.3%; in assay [9], -13.8%. In the assay on Rattus norvegicus [10], the total cholesterol lowering was found to be 21.9%.
On to `Cc1c(C)c2c(c(C)c1O)CC[C@@](C)(CCC[C@H](C)CCC[C@H](C)CCCC(C)C)O2`, for which the Activity in [4] was -52.1%; in [6] it was -43.9%.
Regarding `CC1=C(C(=O)OC(C)(C)C)C(c2ccccc2)C=CN1c1ccccc1` (centres undefined), the Activity was -52.9% in assay [1]; -37.1% in [2]; 12.8% with Rattus norvegicus [3]; -42.1% in assay [4]; 11% with Rattus norvegicus [5]; -35.7% in [6]. Further, the Activity is -30.7% in assay [7], 8.4% with Rattus norvegicus [8] and -23.1% in assay [9]. For the same compound, the total cholesterol lowering in the assay with Rattus norvegicus [10] is 11.5%.
On to `COC(=O)C1=C(C)N(c2cccc(Cl)c2)C=C(C)C1c1ccccc1` (centres undefined), for which the Activity in assay [1] is -35.3%; in assay [2], -23%; in the assay on Rattus norvegicus [3] it was 13.4%; in assay [4], -22.8%; in the assay on Rattus norvegicus [5], 8.9%; in assay [6] it was -16.2%. The values for the Activity (in assay [7]; with Rattus norvegicus [8]; in assay [9]) were -21.3%, 13.9% and -12%, respectively. The total cholesterol lowering in the assay with Rattus norvegicus [10] stood at 12.2%.
As to `Cc1ccc(C)c(OCCCC(C)(C)C(=O)O)c1` [GEMFIBROZIL], the Activity with Rattus norvegicus [3] came to 39.1%; with Rattus norvegicus [5], 36.1%; in the assay with Rattus norvegicus [8], 34.2%. The total cholesterol lowering with Rattus norvegicus [10] was determined as 37.1%.
As to `CCOC(=O)C1=C(C)N(c2ccccc2)C=CC1c1ccccc1[N+](=O)[O-]` (centres undefined), the Activity in assay [1] was -33.6%; in assay [2], -26.9%; in the assay on Rattus norvegicus [3] it was 5.7%; in assay [4], -25.1%; in the assay on Rattus norvegicus [5], 10.5%; in [6] it was -19.2%. Moreover, the Activity in assay [7] was -20.6%; in the assay on Rattus norvegicus [8], 12.3%; in [9], -11.5%. In the assay on Rattus norvegicus [10], the total cholesterol lowering worked out at 14%.
As for `Oc1ncnc2[nH]ncc12`, the Activity in assay [1] was -77.5%; in [7], -66.4%.

For the origin of these results see ChEMBL document CHEMBL1154745, “Synthesis and biological evaluation of N-aryl-1,4-dihydropyridines as novel antidyslipidemic and antioxidant agents” (2010).
